The values below come from PMC6910256 (Journal of photochemistry and photobiology. A, Chemistry, 2019).

As a reminder, the IC50 is the concentration that gives 50% inhibition. The low end stands for inhibition by little substance, the high end for a need for much substance. The term kinact denotes the rate constant of inactivation at saturating inhibitor. For orientation: kinact/KI means the maximal inactivation rate divided by the concentration that gives half of it. What is called LD50 is the dose expected to kill half of the subjects tested.

In series [1] the target is T1, DUSP5 PD (Homo sapiens, UniProt Q16690).
T1 sequence (Q16690 178-319 limits assumed): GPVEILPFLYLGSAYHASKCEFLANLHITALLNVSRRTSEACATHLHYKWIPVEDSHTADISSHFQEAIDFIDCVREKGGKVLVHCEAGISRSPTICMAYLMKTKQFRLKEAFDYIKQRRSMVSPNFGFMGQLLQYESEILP
The experiment in a line: DUSP5 phosphatase domain pNPP assay, IC50 from initial velocities. The class given is biochemical. Conditions: IC50 against DUSP5 PD activity, mean ± SD. An outline of the steps:
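Recombinant DUSP5 phosphatase domain in 100 mM Tris, 100 mM NaCl, 5 mM MgCl2, pH 7.5, without or with 1 mM DTT, using 5 mM pNPP (near Km). Compound was serially diluted and enzyme added from a 25 μM stock. After 0, 30 or 60 min dark incubation, A405 was read every 30 s for 10 min at 25°C. Blank-subtracted slopes were normalised to vehicle controls and fitted to equation 2. Three or four trials of triplicate wells.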

The target of series [2] is T2, GST-DUSP5 (full length DUSP5, pERK substrate) (Homo sapiens, UniProt Q16690).
T2 sequence (Q16690 1-384): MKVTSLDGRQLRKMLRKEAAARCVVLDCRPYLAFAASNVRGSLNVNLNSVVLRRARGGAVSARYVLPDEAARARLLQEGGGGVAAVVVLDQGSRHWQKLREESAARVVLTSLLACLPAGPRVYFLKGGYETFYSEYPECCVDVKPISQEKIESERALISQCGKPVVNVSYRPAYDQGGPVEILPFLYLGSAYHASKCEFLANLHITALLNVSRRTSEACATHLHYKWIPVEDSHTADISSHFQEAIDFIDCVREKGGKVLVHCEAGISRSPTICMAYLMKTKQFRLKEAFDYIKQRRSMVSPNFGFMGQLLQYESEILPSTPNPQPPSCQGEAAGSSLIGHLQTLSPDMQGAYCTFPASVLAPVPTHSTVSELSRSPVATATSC
The experiment in a line: In vitro ERK dephosphorylation Western blot assay. The class given is biochemical. On the technique in general: Immunoblotting shows a protein as a band on a membrane.

Series [3] has as its target T1, DUSP5 PD. Nature of the series: Reaction progress curve analysis of irreversible DUSP5 PD inactivation. The format is biochemical.
For series [4], the target named is T1, DUSP5 PD. The experiment in a line: Spectral analysis of other xanthene dyes binding to DUSP5 PD protein. Conditions: 4 μM compound, 4 μM protein. An outline of the steps:
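Each test compound at 4 μM in assay buffer, without or with 1 mM DTT, in 2 mL quartz cuvettes. Absorbance was scanned at 1 nm intervals from 400 to 600 nm. DUSP5 PD was then added to a final 4 μM and the sample rescanned. Blanks were buffer with or without DTT, plus buffer with 4 μM protein. Spectra without protein were subtracted from spectra with protein to give difference spectra.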

The next series can be described thus: Nephelometry. The format is physicochemical. To be noted: assay buffer pH 7.5 without vs with 1 mM DTT. The method in brief:
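Aggregation was tested in 96-well plates using substrate-free assay buffer at pH 7.5, without or with 1 mM DTT. Serially diluted compound was added to give final concentrations of 1–100 μM or 1–300 μM, depending on compound.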

For series [5] the following is noted: cited from earlier work.
The next series concerns ulcerative hemangioma. To be noted: topical use in the clinic; cited from earlier work.

Take `O=C1OC2(c3ccccc31)c1cc(Br)c(O)c(Br)c1Oc1c2cc(Br)c(O)c1Br` [Eosin Y, 2’,4’,5’,7’-tetrabromofluorescein]: the IC50 against DUSP5 PD [1] (with 1 mM DTT, 30 min incubation) was > 100 µM; against DUSP5 PD [1] (with 1 mM DTT, 60 min incubation) it was > 100 µM; on DUSP5 PD [1] (without DTT, 30 min incubation), 63.3 ± 6.9 µM; against DUSP5 PD [1] (without DTT, 60 min incubation), 37.6 ± 4.5 µM; in series [2], 12.7 ± 3 µM. In addition, the Ki at DUSP5 PD [3] turned out to be 43 µM. At DUSP5 PD [3], the inactivation rate constant (kinact) was 0.0002 s⁻¹. Moreover, the “fold less effective than merbromin (time-dependent inhibition)” value on DUSP5 PD [3] (absence of DTT) was “roughly 10 fold”. The “Inhibitor mechanism (irreversible inactivation)” value on DUSP5 PD [3] (with 1 mM DTT) is “single-step”; on DUSP5 PD [3] (without DTT), “two-step”. For the same molecule, the kinact/KI on DUSP5 PD [3] (with 1 mM DTT, summary of data sets (Table 2)) came out at 0.9 ± 0.13 M⁻¹ s⁻¹; on DUSP5 PD [3] (without DTT, fit shown in Fig. 5c/6c), 6.6 M⁻¹ s⁻¹; at DUSP5 PD [3] (without DTT, summary of data sets (Table 2)), 6.06 ± 2.43 M⁻¹ s⁻¹. The results for the “spectral shift upon addition of DUSP5 PD protein” value at DUSP5 PD [4] (with 1 mM DTT) and on DUSP5 PD [4] (without DTT) were “not diminished” and “spectrally shifted”, respectively. Besides, the “effect of DTT addition on compound aggregation” value in “Nephelometry” is recorded as “little effect”. The LD50 in series [5] was > 10 mmol/kg. Moreover, the “efficacy in ulcerative hemangioma patients” value with ulcerative hemangioma is recorded as “showed efficacy”.
